Most compounds without a hit are left out; they make up all but 3.6% or so of the library.
FID counter = counter-screen for HCV NS3 helicase inhibitors: DNA intercalator displacement. DNA fluorescent intercalator displacement, fluorescence. inhibition, % at 7.9 µM. 290,000 tested, 0.17% active. AID 1845; in the data active means inhibition above about 37%;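 further: higher means more ethidium bromide displaced from hairpin DNA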
EBNA-1 inhibitor = blocks EBNA-1 binding to DNA; EBNA-1 DNA binding, fluorescence polarization; inhibition, % at 14.8 µM; 300,000 tested, 0.34% active; in the data active means inhibition above about 28%
NR3A LBD binder = modulators (binders) of human NR3A ligand-binding domain; Tm shift relative to glycine control, % at 25 µM; 340,000 tested, 2.5% active; NR3A LBD differential scanning fluorimetry, Tm shift; 0% = protein alone, 100% = glycine-bound protein; AID 1259313;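 active means melting temperature shift of at least 10% of the positive control shift, at one fixed dose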
NS3 helicase inh = inhibitors of Hepatitis C virus NS3 helicase; NS3 helicase DNA unwinding, Cy5 molecular beacon fluorescence; inhibition, % at 10.9 µM; 290,000 tested, 0.56% active;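 active means inhibition above the mean of all tested compounds plus 3 SD, set per campaign, cut at about 35% in these data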
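Material: hepatitis C virus NS3 helicase domain fragment enzyme; measured by: Cy5 fluorescence, 0 and 60 min reads; control set: DMSO and thioflavine S; incubation: 60 min unwinding reaction at 25 °C after ATP addition; read-out basis: % inhibition from 60/0 min fluorescence ratio, DMSO 0%, thioflavine S 100%; repeats: singlicate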
ZTA DNA inh = counter-screen for EBNA-1 inhibitors: inhibitors of Epstein-Barr virus ZTA; P03206; ZTA-DNA binding, fluorescence polarization; inhibition, % at 11 µM; 320,000 tested, 0.15% active; AID 2234; in the data active means inhibition above about 33%
Target sequence (P03206 whole entry, looked up): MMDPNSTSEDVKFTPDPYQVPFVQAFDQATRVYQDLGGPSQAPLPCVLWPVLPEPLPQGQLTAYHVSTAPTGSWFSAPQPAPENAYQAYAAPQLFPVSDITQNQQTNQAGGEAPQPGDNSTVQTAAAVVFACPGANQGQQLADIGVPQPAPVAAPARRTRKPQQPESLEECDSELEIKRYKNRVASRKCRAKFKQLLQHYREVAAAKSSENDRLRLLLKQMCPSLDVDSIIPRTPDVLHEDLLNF
FGF22 binding = binders of recombinant human FGF22 by thermal shift; 340,000 tested, 1.5% active; SYPRO orange fluorescence; percent of sucrose octasulfate shift, DMSO zero; activity (Tm shift, normalised), % at 9.99 µM; Q9HCT0;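 active means mean Tm shift, scaled 0 neutral to 100 positive control, at about 1.3% or above, every replicate too, limit read from the data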
Target sequence (Q9HCT0 whole entry, looked up): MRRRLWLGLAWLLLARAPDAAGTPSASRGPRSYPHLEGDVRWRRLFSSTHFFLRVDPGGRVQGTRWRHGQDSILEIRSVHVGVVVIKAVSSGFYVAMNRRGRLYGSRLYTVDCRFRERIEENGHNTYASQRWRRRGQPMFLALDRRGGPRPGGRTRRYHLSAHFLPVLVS
Each line names hits and unclear results; the compound was inactive in the other large screens.

Cc1ccc(-c2cc(C(=O)Nc3ccc(S(=O)(=O)N4CC(C)OC(C)C4)cc3)[nH]n2)c(O)c1 (stereo not given)	NR3A LBD binder 30
C=C(C)COc1ccc(-c2[nH]ncc2Oc2ccccc2OC)c(O)c1	NR3A LBD binder 16
O=c1[nH]c(=O)n(-c2ccc(F)cc2)c2c1C(C(F)(F)F)(C(F)(F)F)N=C(c1ccc(F)cc1)N2	FGF22 binding 1.9
O=C(COC(=O)COc1cccc2ccccc12)NCC(F)(F)F	FGF22 binding 43
c1ccc(CNc2c3ccccc3nc3ccccc23)cc1	none
COc1c(F)c(F)c(C(=O)Nc2ccc(-c3nc4ccccc4[nH]3)cc2)c(F)c1F	NR3A LBD binder 13.4
CC1CN(S(=O)(=O)c2csc(C(=O)Nc3ccccc3)c2)CC(C)O1 (stereo not given)	NR3A LBD binder 16
CCOC(=O)c1cnc2ccc(OCC)cc2c1NCc1cccnc1	none
CC(C)N1C(=O)CCN(C=O)c2ccccc21	FGF22 binding 43
CCCCN1C(=O)CC(SC2CC(=O)N(CCCC)C2=O)C1=O (stereo not given)	FGF22 binding 43.0 (no result: FID counter, EBNA-1 inhibitor, NS3 helicase inh, ZTA DNA inh)
COc1ccc2c3c([nH]c2c1)[C@@H](CO)N(Cc1nccs1)CC31CCN(C(=O)C2CCC2)CC1	none (no result: FID counter, EBNA-1 inhibitor, NR3A LBD binder, NS3 helicase inh, ZTA DNA inh)
CCOC(=O)c1cnc2ccccc2c1Nc1cccc(C(=O)O)c1	none
CCc1nnc(NC(=O)CS(=O)(=O)Cc2ccccc2)s1	FGF22 binding 1.5
Cc1ncc(CO)c(/C=N/Nc2ccc(C(F)(F)F)cn2)c1O	NR3A LBD binder 27
Cc1ccc(NC(=O)CCN2C(=O)C3C4CCC(C4)C3C2=O)cc1Cl (stereo not given)	NR3A LBD binder 18
Cc1noc(C)c1S(=O)(=O)Nc1ccc2c(c1)C(=O)N([C@H](C)CO)C[C@@H](C)[C@@H](CN(C)C(=O)CCCN(C)C)OCCCC[C@@H](C)O2	none (no result: FID counter, EBNA-1 inhibitor, NR3A LBD binder, NS3 helicase inh, ZTA DNA inh)
O=[N+]([O-])c1cc(Cl)ccc1NCCNc1ncc(C(F)(F)F)cc1Cl	NR3A LBD binder 14 (no result: FGF22 binding)
COc1ccc(NS(=O)(=O)c2ccc3nc(COc4ccc5ccccc5c4)[nH]c3c2)cc1	NR3A LBD binder 25.4 (no result: FGF22 binding)
O=C(CCl)Nc1cn(-c2ccccc2)nc1-c1ccccc1	FGF22 binding 43.4
O=C1c2ccccc2-c2onc3ccc(N4CCCC4)c1c23	FID counter 46.8 (no result: EBNA-1 inhibitor, ZTA DNA inh)
Cc1cccc(C)c1OCC(=O)Nc1ccc(NC(=O)c2ccco2)cc1	none
C[C@H]1CN([C@@H](C)CO)C(=O)c2cc(NC(=O)Nc3cccc4ccccc34)ccc2O[C@H]1CN(C)C(=O)Nc1cccc2ccccc12	none (no result: FID counter, EBNA-1 inhibitor, NR3A LBD binder, NS3 helicase inh, ZTA DNA inh)
COC(=O)c1cc(OC)c(OC)cc1NC(=O)c1ccccc1	none (no result: FGF22 binding)
N#C/C(=C\c1c[nH]c2ccccc12)C(=O)Nc1ncc(Cc2ccc(Cl)cc2Cl)s1	NR3A LBD binder 38
COc1ccc2c3c(n(C)c2c1)[C@@H](CO)N(Cc1ccccc1Cl)CC31CCN(C(=O)CN(C)C)CC1	none (no result: FID counter, EBNA-1 inhibitor, NR3A LBD binder, NS3 helicase inh, ZTA DNA inh)
COc1ccc([C@H]2/C=C\CN(C(=O)c3ccc(C)cc3)[C@@H](C)C(=O)N2Cc2ccc(F)cc2)cc1	none (no result: FID counter, NS3 helicase inh)
Cc1cc(C(=O)Nc2ccon2)cs1	none
CN(Cc1ccccc1)C(=O)c1cccc(NC(=O)Cc2ccc(NC(=O)C3CCN(C(=O)CCc4ccccc4)CC3)cc2)c1	NR3A LBD binder 17 (no result: FID counter, EBNA-1 inhibitor, NS3 helicase inh, ZTA DNA inh)
CN1CCN(C2CCN(Cc3ccc(O)c4ncccc34)CC2)CC1	FGF22 binding 44 (no result: FID counter, EBNA-1 inhibitor, NS3 helicase inh)
CCOC(=O)c1sc(NC(=O)/C=C/c2ccccc2)nc1C	NR3A LBD binder 10
CCn1nc(C)c(NC(=O)CCSc2nc(-c3ccco3)cc(C(F)(F)F)n2)c1C	NR3A LBD binder 557 (no result: FGF22 binding)
Cc1ccc(-n2c(C)cc(C(=O)CN3CCOCC3)c2C)cc1	none

High-throughput results: PubChem BioAssay, several laboratories
